Sampled rows, rich in hits. Any-hit rate of the full collection: about 2.2%.
ASAP1 inh: inhibitors of human ASAP1 ArfGAP activity, primary screen, biochemical, fluorescence polarization; ASAP1-stimulated ARF1 GTP hydrolysis, GDP FP detection; Arf-GAP with SH3 domain, ANK repeat and PH domain-containing protein 1 (Homo sapiens), …; 360,000 compounds, 0.19% hits; inhibition, % at 16.5 µM; in the data active means inhibition above about 25%;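 further: 0% = vehicle with enzyme and substrate and 100% = no enzyme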
Target sequence (Q9ULH1 325-724 limits assumed): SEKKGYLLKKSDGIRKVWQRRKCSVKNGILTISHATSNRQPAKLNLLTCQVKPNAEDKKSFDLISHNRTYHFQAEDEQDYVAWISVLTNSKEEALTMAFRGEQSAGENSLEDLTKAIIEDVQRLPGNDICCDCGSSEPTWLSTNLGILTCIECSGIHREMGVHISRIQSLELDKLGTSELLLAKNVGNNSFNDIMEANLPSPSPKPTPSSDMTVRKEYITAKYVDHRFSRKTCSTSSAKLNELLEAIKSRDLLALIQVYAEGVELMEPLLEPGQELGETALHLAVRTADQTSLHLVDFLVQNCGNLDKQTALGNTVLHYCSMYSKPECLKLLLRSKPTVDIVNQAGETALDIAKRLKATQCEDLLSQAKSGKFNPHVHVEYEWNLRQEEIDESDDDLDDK
NadD block: inhibitors of S. aureus NadD, primary screen, biochemical, colorimetric, uHTS; 360,000 compounds, 0.78% hits; AID 602399, 2012; Nicotinate-nucleotide adenylyltransferase NadD (Staphylococcus aureus N315); inhibition, % at 20 µM; purified NadD enzyme, colorimetric absorbance read-out; in the data active means inhibition above about 26%
rCAG binder: binders of r(CAG) RNA repeats, primary screen, biochemical, fluorescence; r(CAG) RNA repeat, TO-PRO-1 dye displacement fluorescence; AID 651821, 2012; 370,000 compounds, 1.3% hits; inhibition, % at 3 µM;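 active means inhibition above the plate cutoff, the mean of all test compounds on that plate plus 3 SD, cut at about 35% in these data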;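 further: 0% = DMSO alone and 100% = 100 µM mitoxantrone as full dye displacement; higher means more dye released from RNA so lower well fluorescence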
ARFGAP1 inhibitor: inhibitors of rat ARFGAP1 GAP activity, primary screen, biochemical, fluorescence polarization, GDP tracer | ADP-ribosylation factor GTPase-activating protein 1 (Rattus norvegicus), Q62848 | Arfgap1-stimulated ARF1 GTP hydrolysis, GDP FP detection | inhibition, % at 16.5 µM | 360,000 compounds, 0.26% hits | AID 651572, 2012;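 active means inhibition above a per-plate limit, mean inhibition of low control wells plus 3 SD, cut at about 25% in these data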;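 further: 0% = DMSO wells with enzyme and 100% = wells lacking Arfgap1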
Target sequence (Q62848 1-136 limits assumed): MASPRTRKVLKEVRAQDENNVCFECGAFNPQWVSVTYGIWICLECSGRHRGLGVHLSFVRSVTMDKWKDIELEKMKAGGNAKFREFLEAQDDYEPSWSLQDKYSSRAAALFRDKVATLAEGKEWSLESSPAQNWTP
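System: truncated rat Arfgap1 GAP domain / Medium: HEPES-based buffer, pH 7.5 / Also added: N-terminally truncated human ARF1-GTP substrate / Incubation: enzyme reaction 120 min at 25 °C after 20 min preincubation / Measured by: FP of antibody-bound GDP Alexa 633 tracer, ex 620/em 688 nm / Replicates: singlicate, each compound tested once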
NadD inh conf: inhibitors of S. aureus NadD, confirmation, biochemical, colorimetric, single concentration; purified S. aureus NadD, colorimetric enzyme assay; 2,000 compounds, 13% hits; shares compounds with NadD block; inhibition, % at 20 µM; in the data active means inhibition mostly above about 42%, no sharp cut-off; inactive means mostly below about 42%
An asterisk follows results filed as active.

For C[C@]12c3[nH]c4cc(-c5ccco5)ccc4c3CCN1C(=O)[C@@H](CC(=O)NCC13CC4CC(CC(C4)C1)C3)C[C@@H]2C(=O)N1CCCCC1 the results were ASAP1 inh 2, NadD block 50*, rCAG binder 17, ARFGAP1 inhibitor 6 and NadD inh conf 13.
`CC(OC(=O)CCC(=O)c1ccc(Cl)s1)C(=O)NC1(C#N)CCCCC1` (centres undefined) gave ASAP1 inh 1, NadD block -5, rCAG binder 3 and ARFGAP1 inhibitor -1.
For COc1cccc(-c2cc(C(=O)N/N=C/c3ccco3)c3ccccc3n2)c1 the results were ASAP1 inh -1, NadD block 10, rCAG binder 9 and ARFGAP1 inhibitor 8.
Screening COC(=O)C1=C(C)N=C2SC(C)C(=O)N2C1/C=C/c1ccccc1OC (centres undefined) returned ASAP1 inh 8, NadD block 29*, rCAG binder 16, ARFGAP1 inhibitor -6 and NadD inh conf 44.
CCN(CC)C(=O)COC(=O)c1cc(-c2ccco2)nc2ccccc12 was read as ASAP1 inh 3, NadD block 31*, rCAG binder 15, ARFGAP1 inhibitor -9 and NadD inh conf 21.
For CC(c1ccco1)N(C(=O)c1ccccc1NS(=O)(=O)c1cccc([N+](=O)[O-])c1)c1ccccn1 (centres undefined) the results were NadD block 11.
Screening O=C(Nc1ccc(-c2csc(Nc3cccc(C(F)(F)F)c3)n2)cc1)c1ccccc1 returned ASAP1 inh 16, NadD block 14, rCAG binder 23 and ARFGAP1 inhibitor 10.
For N#Cc1c(N2C(=O)Nc3ccccc3N2O)sc2c1CCCC2 the results were ASAP1 inh -1, NadD block 1, rCAG binder 12 and ARFGAP1 inhibitor 18.
Screening COP(=O)(O)[C@@H](CC(C)C)NC(=O)OCc1ccccc1 returned rCAG binder 1.
O=C(NC(=S)Nc1ccc(N2CCCC2)cc1)c1ccccc1[N+](=O)[O-] was read as ASAP1 inh -6, NadD block 33*, rCAG binder 9, ARFGAP1 inhibitor 4 and NadD inh conf 6.
For COc1ccc(-n2c(SCC(=O)Nc3ccccc3)nc(O)cc2=O)cc1 the results were ASAP1 inh -6, NadD block 5, rCAG binder 23 and ARFGAP1 inhibitor -2.
`O=S(=O)(Nc1nnc(C2CCCCC2)s1)c1ccc(F)cc1` gave ASAP1 inh 1, NadD block -4, rCAG binder 30 and ARFGAP1 inhibitor -11.
`O=C(CSc1nnc(SCc2ccccc2)s1)N/N=C/C=C/c1ccco1` gave ASAP1 inh -6, NadD block 48*, rCAG binder 23, ARFGAP1 inhibitor -5 and NadD inh conf 43*.
Screening FC(F)(F)c1ccc(CN2C[C@@H]3C(c4ccc(C(F)(F)F)cc4)C4(c5cccnc5)CC3(C4)[C@H]2c2ccccc2)cc1 (some centres undefined) returned ASAP1 inh 12, NadD block 38*, rCAG binder -1, ARFGAP1 inhibitor 1 and NadD inh conf 22.
For CCN(CC)S(=O)(=O)c1cccc(NC(=O)C2SC(=Nc3ccc(C)cc3C)C(C(=O)NC(C)COC)=C2N)c1 (centres undefined) the results were ASAP1 inh 0, NadD block 44*, rCAG binder 9 and ARFGAP1 inhibitor -2.
Screening CCOC(=O)[C@@]12CN(C(=O)OC(C)(C)C)CC=C1N(Cc1ccc(OC)cc1)C(=O)[C@H]2CC(=O)N1CCCCC1 returned rCAG binder 0.
Screening CC(C)C[C@@H](CN1CCC[C@H]1CN1C(=O)C(=O)NC[C@@H]1Cc1ccc(O)cc1)N1C[C@H](Cc2ccccc2)N(CC2CCCCCC2)C(=O)C1=O returned ASAP1 inh 1, NadD block 38*, rCAG binder 13, ARFGAP1 inhibitor -10 and NadD inh conf 32.
CC(C)(C)C(c1nc2ccccc2[nH]1)n1c(-c2cc(Cl)cc(Cl)c2)nc2ccccc21 (centres undefined) was read as ASAP1 inh 3, rCAG binder 4 and ARFGAP1 inhibitor 4.
Screening O=C(Nc1cccc(Cl)c1Cl)c1cc(S(=O)(=O)NCCc2ccccc2)ccc1F returned ASAP1 inh -2, NadD block -8, rCAG binder 7 and ARFGAP1 inhibitor 2.
For CCCCN(C)C(=O)c1ccc2c(c1)NC(=O)C(C)(C)O2 the results were rCAG binder -1.
For COc1ccc(Cn2c(C)c(CC(=O)Nc3ccc(Oc4cccnc4)c(C)c3)c3ccccc32)cc1 the results were ASAP1 inh 4, rCAG binder 17 and ARFGAP1 inhibitor 7.
Screening CC1(C)Cc2c(C#N)c(N3CCN(C(=O)c4ccccc4)CC3)nc(-c3ccco3)c2CS1 returned ASAP1 inh -7, NadD block 43*, rCAG binder 4, ARFGAP1 inhibitor 4 and NadD inh conf 22.
Screening CCN(CC)C(=O)CC[C@H]1CC[C@]2(CCCN(Cc3ccccc3)C2)O1 returned rCAG binder -2.
For COc1ccc(-c2nc(=S)c3c([nH]2)Oc2ccc(C)cc2C3)cc1O the results were ASAP1 inh 3, NadD block 30*, rCAG binder 18, ARFGAP1 inhibitor 9 and NadD inh conf 11.
Screening O=C(Nc1ccc2oc(-c3cccc4ccccc34)nc2c1)c1ncn[nH]1 returned ASAP1 inh 8, NadD block 27*, rCAG binder 7, ARFGAP1 inhibitor -9 and NadD inh conf -2.
Screening Nc1ccc(Cc2ccc(N)c(O)c2)cc1O returned ASAP1 inh 10, NadD block 37*, rCAG binder 8, ARFGAP1 inhibitor 3 and NadD inh conf 25.
For CCOC(=O)c1cnc(-n2nc(C)cc2C)nc1NNc1nc(-c2ccccc2)cc(-c2ccccc2)n1 the results were NadD block 35* and NadD inh conf 4.
